# Measurements collected from several papers.
# Compare with care: the assays were run in different laboratories.
# Target: Bone morphogenetic protein receptor type-1A (BMPR1A, Homo sapiens, UniProt P36894)
SMILES,assay,setting,remaining binding [%]
CN(C)c1nccc(-c2cnc3ncccn23)n1,binding,1 µM,100
O=C(c1ccc(Nc2ncc(Cl)c(-c3cc4ccccc4s3)n2)cc1)N1CCC(N2CCCC2)CC1,"binding, competition with immobilised ligand",1 µM,60
Cc1cnn2ncc(-c3ccnc(N(C)C)n3)c2c1,binding,1 µM,100
C[C@@]1(Cc2ccc(C#N)cc2)C(=O)N(c2cc(Cl)cc(Cl)c2)c2ncc(C(=O)NC3(c4nc(C5CCC5)no4)CC3)n21,"binding, competition with immobilised ligand",1 µM,100
N[C@H]1CCN(c2nccc(-c3cnn4ncccc34)n2)C1,binding,1 µM,75
c1ccc(N2CCN(Cc3nc4ccccc4[nH]3)CC2)nc1,"binding, competition with immobilised ligand",1 µM,86
CN(C)c1ncc(F)c(-c2cnn3ncccc23)n1,binding,1 µM,100
FC(F)(F)Oc1cccc(-c2cnc3ccc(-c4ccncc4)nn23)c1,"cell-free assay, competition with immobilised ligand",5 µM,81
Cc1nccc(COC(=O)N2C[C@@H]3[C@@H](CNC(=O)c4ccc5[nH]nnc5c4)[C@@H]3C2)n1,"binding, competition with immobilised ligand",1 µM,85
c1cnn2ncc(-c3ccnc(N4CCC45COC5)n3)c2c1,binding,1 µM,88
CCN1CCN(Cc2ccc(C(=O)Nc3ccc(C)c(Oc4ccc5c(c4)CC(=O)N5)c3)cc2C(F)(F)F)CC1,"binding, competition with immobilised ligand",1 µM,100
CNC(=O)[C@@H]1CC[C@@H](n2c(-c3ccc4cnccc4c3)nc3ccc(C(=O)NCc4cccc(C(N)=O)c4)cc32)C1,"binding, competition with immobilised ligand",1 µM,92
O=C(NS(=O)(=O)c1ccc(NCC2CCOCC2)c([N+](=O)[O-])c1)c1ccc(N2CCN(Cc3ccc(C(F)(F)F)cc3-c3ccc(Cl)cc3)CC2)cc1Oc1cnc2[nH]ccc2c1,"cell-free assay, competition with immobilised ligand",1 µM,81
C=CC(=O)N1CCC(C(=O)NCC(=O)N2CCN(c3nc(-c4cnc(N)nc4C(F)F)nc(N4CCOCC4)n3)CC2)CC1,"binding, competition with immobilised ligand",1 µM,80
O=C(NCC1CCOCC1)c1n[nH]cc1NC(=O)c1c(F)cccc1F,"binding, competition with immobilised ligand",1 µM,89
O=C(O)[C@H]1[C@H](Cn2nnc3ccccc3c2=O)CC[C@@H]1C(=O)c1ccc(OCCC2CCOCC2)cc1,"binding, competition with immobilised ligand",1 µM,61
Cc1cnc(Nc2ccc(C(=O)N3CCC(N4CCCC4)CC3)cc2)nc1-c1cc2ccccc2s1,"binding, competition with immobilised ligand",1 µM,60
FC(F)(F)c1ccc2c(c1)nc(-c1cccnc1)n2C1CC1,"cell-free assay, competition with immobilised ligand",1 µM,93
COc1cnc(Nc2cccc(S(N)(=O)=O)c2)nc1N1CCN(c2ccccc2)C(=O)C1,"binding, competition with immobilised ligand",1 µM,67
O=C(NCCCN1CCOCC1)c1ccc(Nc2ncc(Cl)c(-c3ccc(Cl)s3)n2)cc1,"binding, competition with immobilised ligand",1 µM,86
